Drawing on ChEMBL document CHEMBL3751842, “Novel triazolothiadiazines act as potent anticancer agents in liver cancer cells through Akt and ASK-1 proteins” (Bioorg Med Chem, 2016), this text covers IC50 for 15 molecules.

One assay relates to MCF7. The experiment in a line: Cytotoxicity against human MCF7 cells assessed as growth inhibition after 72 hrs by sulforhodamine B assay. The format is functional, cell-based. The note with it: Homo sapiens, MCF7, 72 h; read-out: IC50. The procedure, abridged:
(§1)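 Cells were grown at 37°C, 5% CO2 in DMEM with 10% FBS. They were seeded at 1000–3000 cells/well, grown 24 h, then exposed to compound at 2.5–40 µM for 72 h. Cells were fixed in 10% TCA for 1 h at 4°C, stained with 0.4% SRB in 1% acetic acid for 10 min, and the dye solubilized in 10 mM Tris. Absorbance was read at 515 nm; runs were in triplicate; IC50 was calculated, with fits of R2 0.8–1 accepted.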
Background: In SRB staining, fixed cells bind dye roughly in proportion to their protein.
By IC50 is commonly meant the concentration that inhibits the measured activity by half. Turning to `COc1ccc2cc(C(C)c3nnc4n3N=C(c3ccc([N+](=O)[O-])cc3)CS4)ccc2c1` (stereo not given), the IC50 is 18.8 µM.
Still for that read-out and setting: to `COc1ccc2cc(C(C)c3nnc4n3N=C(c3ccc(F)cc3)CS4)ccc2c1` (stereo not given) belongs 15.8 µM.
Still for that read-out and setting: the figure for `CC(C)Cc1ccc(C(C)c2nnc3n2N=C(c2ccc(Cl)cc2)CS3)cc1` (stereo not given) is 8.8 µM.
On to `COc1ccc2cc(C(C)c3nnc4n3N=C(c3ccc(Cl)cc3)CS4)ccc2c1` (stereo not given), for which the half-inhibitory concentration (IC50) was 10.1 µM.
For `CC[C@@]1(O)C(=O)OCc2c1cc1n(c2=O)Cc2cc3ccccc3nc2-1` [CAMPTOTHECIN], the IC50 is at most 0.1 µM.
Turning to `CC(c1ccc(-c2ccccc2)c(F)c1)c1nnc2n1N=C(c1ccc(C(F)(F)F)cc1)CS2` (stereo not given), the concentration for half-maximal inhibition (IC50) was 4.3 µM.
The same measure, in the same setting: to `COc1ccc(C2=Nn3c(nnc3C(C)c3ccc4cc(OC)ccc4c3)SC2)cc1` (stereo not given) belongs 6.6 µM; to `COc1ccc2cc(C(C)c3nnc4n3N=C(c3ccc(Br)cc3)CS4)ccc2c1` (stereo not given), 11.5 µM; to `CC(C)Cc1ccc(C(C)c2nnc3n2N=C(c2ccccc2)CS3)cc1` (stereo not given), 9.7 µM.
Same read-out and setting: to `CC(C)Cc1ccc(C(C)c2nnc3n2N=C(c2ccc(Cl)cc2Cl)CS3)cc1` (stereo not given) belongs 11.8 µM.

The same assay, now with this note: mcf7.
In the case of `COc1ccc2cc([C@H](C)C(=O)O)ccc2c1` [NAPROXEN], the IC50 result was “Not Active”.
Take `CC(C(=O)O)c1ccc(-c2ccccc2)c(F)c1` (stereo not given) [FLURBIPROFEN]: the half-inhibitory concentration (IC50) entry is on record as “Not Active”.
With `CC(c1ccc(-c2ccccc2)c(F)c1)c1n[nH]c(=S)n1N` (stereo not given), the IC50 result is on record as “Not Active”.
Same read-out and setting: to `CC(C)Cc1ccc(C(C)C(=O)O)cc1` (stereo not given) [IBUPROFEN] belongs “Not Active”; to `CC(C)Cc1ccc(C(C)c2nnc3n2N=C(c2ccc([N+](=O)[O-])cc2)CS3)cc1` (stereo not given), “Not Active”.

Tested on in a further assay: not listed separately
The experiment in a line: Cytotoxicity against human Mahlavu cells assessed as growth inhibition after 72 hrs by sulforhodamine B assay. Format: functional, cell-based. As to conditions: Homo sapiens, Mahlavu, 72 h; read-out: IC50; call rule not given here. The gist of the method:
as §1
In the case of `CC[C@@]1(O)C(=O)OCc2c1cc1n(c2=O)Cc2cc3ccccc3nc2-1` [CAMPTOTHECIN], the half-inhibitory concentration (IC50) is under 1 µM.

The assay is the same for the next values; noted with them: mahlavu.
With `COc1ccc2cc([C@H](C)C(=O)O)ccc2c1` [NAPROXEN], the IC50 result is “Not Active”.
For `CC(C(=O)O)c1ccc(-c2ccccc2)c(F)c1` (stereo not given) [FLURBIPROFEN], the IC50 result is given as “Not Active”.
Take `CC(c1ccc(-c2ccccc2)c(F)c1)c1n[nH]c(=S)n1N` (stereo not given): the half-maximal inhibitory concentration (IC50) result is on record as “Not Active”.
Consider `CC(C)Cc1ccc(C(C)C(=O)O)cc1` (stereo not given) [IBUPROFEN], for which the half-inhibitory concentration (IC50) entry is given as “Not Active”.

Tested on in the next assay: not listed separately
The assay is described as follows: Cytotoxicity against human SNU475 cells assessed as growth inhibition after 72 hrs by sulforhodamine B assay. Format: functional, cell-based, SNU-475. The note with it: Homo sapiens, SNU-475, 72 h; read-out: IC50. The procedure, abridged: as §1
Consider `CC[C@@]1(O)C(=O)OCc2c1cc1n(c2=O)Cc2cc3ccccc3nc2-1` [CAMPTOTHECIN], for which the IC50 was under 1 µM.

Still in this assay, the particulars now being: snu-475.
In the case of `COc1ccc2cc([C@H](C)C(=O)O)ccc2c1` [NAPROXEN], the concentration for half-maximal inhibition (IC50) result is “Not Active”.
Still for that read-out and setting: the entry for `CC(C(=O)O)c1ccc(-c2ccccc2)c(F)c1` (stereo not given) [FLURBIPROFEN] is “Not Active”; for `CC(c1ccc(-c2ccccc2)c(F)c1)c1n[nH]c(=S)n1N` (stereo not given) it is “Not Active”; for `CC(C)Cc1ccc(C(C)C(=O)O)cc1` (stereo not given) [IBUPROFEN] it is “Not Active”.

The test system of another assay is HepG2. The assay is described as follows: Cytotoxicity against human HepG2 cells assessed as growth inhibition after 72 hrs by sulforhodamine B assay. Format: functional, cell-based. The note with it: Homo sapiens, HepG2, 72 h; read-out: IC50. The procedure, abridged: as §1
As to `CC(c1ccc(-c2ccccc2)c(F)c1)c1n[nH]c(=S)n1N` (stereo not given), the half-inhibitory concentration (IC50) is 21.4 µM.
Same read-out and setting: to `CC[C@@]1(O)C(=O)OCc2c1cc1n(c2=O)Cc2cc3ccccc3nc2-1` [CAMPTOTHECIN] belongs under 1 µM.

Staying with this assay, now noted: hepg2.
Regarding `COc1ccc2cc([C@H](C)C(=O)O)ccc2c1` [NAPROXEN], the IC50 entry is listed as “Not Active”.
The same measure, in the same setting: to `CC(C(=O)O)c1ccc(-c2ccccc2)c(F)c1` (stereo not given) [FLURBIPROFEN] belongs “Not Active”; to `CC(C)Cc1ccc(C(C)C(=O)O)cc1` (stereo not given) [IBUPROFEN], “Not Active”.

Tested on in a further assay: not listed separately
The experiment in a line: Cytotoxicity against human Hep3B cells assessed as growth inhibition after 72 hrs by sulforhodamine B assay. The format is functional, cell-based, Hep 3B2. The note with it: Homo sapiens, Hep3B, 72 h; read-out: IC50. The procedure, abridged:
as §1
As to `CC[C@@]1(O)C(=O)OCc2c1cc1n(c2=O)Cc2cc3ccccc3nc2-1` [CAMPTOTHECIN], the IC50 was under 1 µM.

The same assay, now with this note: hep 3b2.
On to `COc1ccc2cc([C@H](C)C(=O)O)ccc2c1` [NAPROXEN], for which the IC50 entry is “Not Active”.
On the same count and under the same terms, the entry for `CC(C(=O)O)c1ccc(-c2ccccc2)c(F)c1` (stereo not given) [FLURBIPROFEN] is “Not Active”; for `CC(c1ccc(-c2ccccc2)c(F)c1)c1n[nH]c(=S)n1N` (stereo not given) it is “Not Active”.
Still for that read-out and setting: the entry for `CC(C)Cc1ccc(C(C)C(=O)O)cc1` (stereo not given) [IBUPROFEN] is “Not Active”.

Tested on in another assay: not listed separately
The assay is described as follows: Cytotoxicity against human HCT116 cells assessed as growth inhibition after 72 hrs by sulforhodamine B assay. Format: functional, cell-based, HCT-116. As to conditions: Homo sapiens, HCT-116, 72 h; read-out: IC50. The procedure, abridged: as §1
For `COc1ccc2cc(C(C)c3nnc4n3N=C(c3ccc([N+](=O)[O-])cc3)CS4)ccc2c1` (stereo not given), the IC50 came out at 15.1 µM.
On the same count and under the same terms, to `COc1ccc2cc(C(C)c3nnc4n3N=C(c3ccc(F)cc3)CS4)ccc2c1` (stereo not given) belongs 13.1 µM.
Still for that read-out and setting: the figure for `CC(C)Cc1ccc(C(C)c2nnc3n2N=C(c2ccc(Cl)cc2)CS3)cc1` (stereo not given) is 6.7 µM; for `COc1ccc2cc(C(C)c3nnc4n3N=C(c3ccc(Cl)cc3)CS4)ccc2c1` (stereo not given) it is 8.8 µM; for `CC[C@@]1(O)C(=O)OCc2c1cc1n(c2=O)Cc2cc3ccccc3nc2-1` [CAMPTOTHECIN] it is at most 0.1 µM.
Still for that read-out and setting: the figure for `CC(c1ccc(-c2ccccc2)c(F)c1)c1nnc2n1N=C(c1ccc(C(F)(F)F)cc1)CS2` (stereo not given) is 6.1 µM; for `COc1ccc(C2=Nn3c(nnc3C(C)c3ccc4cc(OC)ccc4c3)SC2)cc1` (stereo not given) it is 6.5 µM; for `COc1ccc2cc(C(C)c3nnc4n3N=C(c3ccc(Br)cc3)CS4)ccc2c1` (stereo not given) it is 11.7 µM.
Consider `CC(C)Cc1ccc(C(C)c2nnc3n2N=C(c2ccccc2)CS3)cc1` (stereo not given), for which the IC50 amounted to 7.6 µM.
The same measure, in the same setting: the figure for `CC(C)Cc1ccc(C(C)c2nnc3n2N=C(c2ccc(Cl)cc2Cl)CS3)cc1` (stereo not given) is 11.1 µM.

The same assay, now with this note: hct-116.
Consider `COc1ccc2cc([C@H](C)C(=O)O)ccc2c1` [NAPROXEN], for which the half-inhibitory concentration (IC50) entry is “Not Active”.
On the same count and under the same terms, the entry for `CC(C(=O)O)c1ccc(-c2ccccc2)c(F)c1` (stereo not given) [FLURBIPROFEN] is “Not Active”; for `CC(c1ccc(-c2ccccc2)c(F)c1)c1n[nH]c(=S)n1N` (stereo not given) it is “Not Active”; for `CC(C)Cc1ccc(C(C)C(=O)O)cc1` (stereo not given) [IBUPROFEN] it is “Not Active”.
`CC(C)Cc1ccc(C(C)c2nnc3n2N=C(c2ccc([N+](=O)[O-])cc2)CS3)cc1` (stereo not given): the IC50 entry was “Not Active”.

Tested on in a further assay: not listed separately
The assay is described as follows: Cytotoxicity against human FOCUS cells assessed as growth inhibition after 72 hrs by sulforhodamine B assay. The format is functional, cell-based. The note with it: Homo sapiens, FOCUS, 72 h; read-out: IC50. The procedure, abridged: as §1
For the molecule `CC[C@@]1(O)C(=O)OCc2c1cc1n(c2=O)Cc2cc3ccccc3nc2-1` [CAMPTOTHECIN], the concentration for half-maximal inhibition (IC50) is under 1 µM.

Still in this assay, the particulars now being: focus.
With `COc1ccc2cc([C@H](C)C(=O)O)ccc2c1` [NAPROXEN], the concentration for half-maximal inhibition (IC50) result is reported as “Not Active”.
With `CC(C(=O)O)c1ccc(-c2ccccc2)c(F)c1` (stereo not given) [FLURBIPROFEN], the 50% inhibitory concentration (IC50) result is “Not Active”.
Same read-out and setting: to `CC(c1ccc(-c2ccccc2)c(F)c1)c1n[nH]c(=S)n1N` (stereo not given) belongs “Not Active”.
The same measure, in the same setting: the entry for `CC(C)Cc1ccc(C(C)C(=O)O)cc1` (stereo not given) [IBUPROFEN] is “Not Active”.

Tested on in a further assay: not listed separately
The experiment in a line: Cytotoxicity against human HuH7 cells assessed as growth inhibition after 72 hrs by sulforhodamine B assay. Format: functional, cell-based, Huh-7. As to conditions: Homo sapiens, Huh-7, 72 h; read-out: IC50. The procedure, abridged: as §1
As for `COc1ccc2cc(C(C)c3nnc4n3N=C(c3ccc([N+](=O)[O-])cc3)CS4)ccc2c1` (stereo not given), the IC50 stood at 14.7 µM.
On the same count and under the same terms, to `COc1ccc2cc(C(C)c3nnc4n3N=C(c3ccc(F)cc3)CS4)ccc2c1` (stereo not given) belongs 7 µM; to `CC(c1ccc(-c2ccccc2)c(F)c1)c1n[nH]c(=S)n1N` (stereo not given), 43.1 µM.
Regarding `CC(C)Cc1ccc(C(C)c2nnc3n2N=C(c2ccc(Cl)cc2)CS3)cc1` (stereo not given), the IC50 was 5.7 µM.
`CC(C)Cc1ccc(C(C)C(=O)O)cc1` (stereo not given) [IBUPROFEN]: the half-inhibitory concentration (IC50) came to 37.2 µM.
As to `COc1ccc2cc(C(C)c3nnc4n3N=C(c3ccc(Cl)cc3)CS4)ccc2c1` (stereo not given), the half-maximal inhibitory concentration (IC50) turned out to be 5.6 µM.
As for `CC[C@@]1(O)C(=O)OCc2c1cc1n(c2=O)Cc2cc3ccccc3nc2-1` [CAMPTOTHECIN], the concentration for half-maximal inhibition (IC50) was at most 0.1 µM.
Consider `CC(c1ccc(-c2ccccc2)c(F)c1)c1nnc2n1N=C(c1ccc(C(F)(F)F)cc1)CS2` (stereo not given), for which the half-maximal inhibitory concentration (IC50) was determined as 9.4 µM.
The same measure, in the same setting: the figure for `COc1ccc(C2=Nn3c(nnc3C(C)c3ccc4cc(OC)ccc4c3)SC2)cc1` (stereo not given) is 8.5 µM.
Same read-out and setting: to `COc1ccc2cc(C(C)c3nnc4n3N=C(c3ccc(Br)cc3)CS4)ccc2c1` (stereo not given) belongs 9.3 µM; to `CC(C)Cc1ccc(C(C)c2nnc3n2N=C(c2ccccc2)CS3)cc1` (stereo not given), 6.1 µM.
Still for that read-out and setting: to `CC(C)Cc1ccc(C(C)c2nnc3n2N=C(c2ccc(Cl)cc2Cl)CS3)cc1` (stereo not given) belongs 7.5 µM.

Still in this assay, the particulars now being: huh-7.
As to `COc1ccc2cc([C@H](C)C(=O)O)ccc2c1` [NAPROXEN], the IC50 result is “Not Active”.
As for `CC(C(=O)O)c1ccc(-c2ccccc2)c(F)c1` (stereo not given) [FLURBIPROFEN], the IC50 result is on record as “Not Active”.
With `CC(C)Cc1ccc(C(C)c2nnc3n2N=C(c2ccc([N+](=O)[O-])cc2)CS3)cc1` (stereo not given), the half-inhibitory concentration (IC50) result is recorded as “Not Active”.
